Data set [1] has as its system Nakaseomyces glabratus. Briefly: Antifungal activity against Candida glabrata ATCC 90030 at 200 ug/ml by agar tube dilution test. Format: functional.
In data set [2] the test system is Microsporum canis. The experiment in a line: Antifungal activity against Microsporum canis ATCC 9865 at 200 ug/ml by agar tube dilution test. It counts as functional.
For data set [3], the system named is Aspergillus flavus. Briefly: Antifungal activity against Aspergillus flavus ATCC 1030 at 200 ug/ml by agar tube dilution test. Format: functional.
For data set [4], the system named is Leishmania major. The experiment in a line: Antileishmanial activity against Leishmania major MHOM/PK/88/DESTO promastigotes by alamar blue assay. It counts as functional, organism-based. In general terms: Alamar Blue is a resazurin reagent that responds to reducing activity.
In data set [5] the test system is Trichophyton longifusum. The experiment in a line: Antifungal activity against Trichophyton longifusum ATCC 22397 at 200 ug/ml by agar tube dilution test. It counts as functional.
Data set [6] deals with Fusarium solani. Briefly: Antifungal activity against Fusarium solani ATCC 11712 at 200 ug/ml by agar tube dilution test. Format: functional.
Data set [7] relates to Candida albicans. Briefly: Antifungal activity against Candida albicans ATCC 2192 at 200 ug/ml by agar tube dilution test. Format: functional.
Data set [8] in a line: Toxicity against Artemia salina nauplii larvae. Particulars: in vivo, read-out: LD50 (the source's name). It counts as organism-based. The method in brief:
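Brine shrimp lethality bioassay. LD50 was derived from the mortality data by Finney's probit analysis.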

Data set [9] deals with Salmonella enterica. Briefly: Antibacterial activity against Salmonella typhi ATCC 10749 at 10 mg/disk by agar well-diffusion method. Format: functional, Salmonella enterica subsp. enterica serovar Typhi. The method in brief: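 Agar well-diffusion assay with compounds at 1 mg mL-1 in DMSO. Imipenem served as the reference disc. The read-out is the inhibition zone diameter in mm, graded as 3-6 non-significant, 7-9 low, 10-12 good and >12 significant.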

The subject of data set [10] is Bacillus subtilis. Briefly: Antibacterial activity against Bacillus subtilis ATCC 11774 […] by agar well-diffusion method. Format: functional. The method in brief:
(§1)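 Test compounds dissolved in DMSO at 1 mg mL-1 and applied in agar wells; imipenem reference at 10 mg/disc. Inhibition zone diameter was read and graded as 3-6 mm non-significant, 7-9 mm low, 10-12 mm good, and >12 mm significant.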
(In agar diffusion tests the substance spreads into inoculated agar from a disc or well.)

For data set [11], the system named is Shigella flexneri. Briefly: Antibacterial activity against Shigella flexneri ATCC 10782 […] by agar well-diffusion method. Format: functional. The method in brief:
as §1

Data set [12] deals with Escherichia coli. Briefly: Antibacterial activity against Escherichia coli ATCC 11229 […] by agar well-diffusion method. It counts as functional. The method in brief:
as §1

The subject of data set [13] is Staphylococcus aureus. Briefly: Antibacterial activity against Staphylococcus aureus ATCC 25923 […] by agar well-diffusion method. Format: functional. The method in brief:
as §1

Data set [14] has as its system Pseudomonas aeruginosa. The experiment in a line: Antibacterial activity against Pseudomonas aeruginosa ATCC 10145 […] by agar well-diffusion method. It counts as functional. The method in brief: as §1

SMILES strings stand for the structures. In brackets after ≈: the same amount, converted by molar mass.

As usually defined, the inhibition is the drop in the measured response relative to a control, in per cent. A low value points to a weak effect. In general, IC50 refers to the concentration that inhibits the measured activity by half. Low readings indicate inhibition by little substance, high ones a need for much substance.

Take `O=CN/N=C/c1ccccc1O`: the inhibition at 200 µg/mL in [1] is 0%; in data set [2] it was 0%; in data set [3], 40%; in data set [5], 0%; in data set [6], 0%; in data set [7] it was 0%. In addition, in [4], half-maximal inhibition (IC50) was put at 24 µg/mL (≈ 146 µM).
With `COc1cc([C@@H]2c3cc4c(cc3[C@@H](O[C@@H]3O[C@@H]5CO[C@@H](C)O[C@H]5[C@H](O)[C@H]3O)[C@H]3COC(=O)[C@H]23)OCO4)cc(OC)c1O` [ETOPOSIDE], the LC50 in data set [8] was 7.46 µg/mL (≈ 12.7 µM).
On to `C[C@@H](O)[C@H]1C(=O)N2C(C(=O)O)=C(SCCNC=N)C[C@H]12` [IMIPENEM ANHYDROUS], for which the “diameter of the inhibition zone (DIZ)” value in data set [9] is listed as 30 mm; in [10], 37 mm; in data set [11], 36 mm; in [12], 30 mm; in [13], 26 mm; in data set [14], 32 mm.

These data come from ChEMBL document CHEMBL1177863, “Diorganotin(IV) derivatives of ONO tridentate Schiff base: synthesis, crystal structure, in vitro antimicrobial, anti-leishmanial and DNA binding studies” (Eur J Med Chem, 2010).
